Experiments:
[1] = tested on: L6; assay: Cytotoxicity against rat L6 cells after 70 hrs by Alamar Blue assay; format: functional, cell-based; conditions: L6, 70 h
In short: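 Rat skeletal myoblast L6 cells, 4000 per well, in RPMI 1640 with 1% L-glutamine and 10% fetal bovine serum. Eleven 3-fold serial drug dilutions were tested. Alamar Blue was added for a final 2 h. Fluorescence was read at excitation 536 nm and emission 588 nm. IC₅₀ is the mean of two independent assays.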

[2] = tested on: Plasmodium falciparum; assay: Antimalarial activity against erythrocytic stage of chloroquine-sensitive Plasmodium falciparum NF54 after 48 hrs by [3H]-hypoxanthine incorporation assay; format: functional, organism-based
In short: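 ³H-hypoxanthine incorporation against P. falciparum NF54. DMSO stocks at 10 mg/mL were added to cultures in hypoxanthine-free RPMI 1640 with HEPES, NaHCO₃, neomycin and Albumax, using human A⁺ red cells at 2.5% haematocrit and 0.3% parasitaemia. Eleven 3-fold serial dilutions were tested. Incubation was under 4% CO₂/3% O₂/93% N₂. ³H-hypoxanthine was added after 48 h, followed by a further 24 h. Cells were harvested onto glass-fibre filters. IC₅₀ is the mean of two independent assays.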

[3] = Selectivity index, ratio of IC50 for rat L6 cells to IC50 for erythrocytic stage of chloroquine-sensitive Plasmodium falciparum NF54; format: toxicity, cell-based; conditions: read-out: Ratio IC50
In short: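 Selectivity index is the L6 cytotoxicity IC₅₀ divided by the NF54 antiplasmodial IC₅₀. Each IC₅₀ is the mean of two independent assays.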

[4] = tested on: Plasmodium falciparum; assay: Antimalarial activity against erythrocytic stage of chloroquine/pyrimethamine-resistant Plasmodium falciparum K1 after 48 hrs by [3H]-hypoxanthine incorporation assay; format: functional, organism-based
In short: (§1)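 Chloroquine/pyrimethamine-resistant K1 and drug-susceptible NF54 P. falciparum were grown in hypoxanthine-free RPMI 1640 with HEPES, NaHCO₃, neomycin and Albumax, in human A⁺ erythrocytes at 2.5% haematocrit and 0.3% parasitaemia. DMSO stocks were 10 mg/mL, tested in eleven 3-fold dilutions under 4% CO₂/3% O₂/93% N₂. ³H-hypoxanthine was added at 48 h, then 24 h more before filter harvest. IC₅₀ is the mean of two assays; RI = K1/NF54 IC₅₀.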

[5] = Selectivity index, ratio of IC50 for rat L6 cells to IC50 for chloroquine/pyrimethamine-resistant Plasmodium falciparum K1; format: toxicity, cell-based; conditions: read-out: Ratio IC50
[6] = Resistance index, ratio of IC50 for chloroquine/pyrimethamine-resistant Plasmodium falciparum K1 to IC50 for erythrocytic stage of chloroquine-sensitive Plasmodium falciparum NF54; format: functional; in short: as §1
[7] = Binding affinity to haematin assessed as inhibition of beta-haematin formation after 5 to 6 hrs by pyridine-ferrichrome-based method
In short: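 Detergent (NP-40) mediated β-haematin formation assay, run manually. Compounds came from 20, 2 and 0.4 mM DMSO stocks, tested at 0–1000 µM final. Haematin was 100 µM final in 0.5 M acetate buffer, pH 4.8. Incubation was 5–6 h at 37 °C. Read-out used the pyridine-ferrichrome method with UV–vis absorbance. IC₅₀ came from sigmoidal dose–response fits.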

[8] = tested on: Plasmodium berghei; assay: Antimalarial activity against Plasmodium berghei infected in Swiss mouse assessed as reduction in parasitemia at 50 mg/kg, ip qd administered for 4 days measured on day 4 post last dose by FACS analysis relative to control; format: functional; parameters: scale not given: the % may be the effect or the level left; conditions: route intraperitoneal
In short: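 Plasmodium berghei-infected mice, standard '4 Day Test'. Parasitaemia measured by FACS. Activity is the difference between mean percent parasitaemia of control (n = 5 mice) and treated groups, expressed as a percentage of control.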

[9] = tested on: Plasmodium berghei; assay: Antimalarial activity against Plasmodium berghei infected in Swiss mouse assessed as survival at 50 mg/kg, ip qd administered for 4 days measured on day 4 post last dose; format: functional; conditions: route intraperitoneal

| Compound | IC50 [1] | IC50 [2] | selectivity ratio [3] | IC50 [4] | selectivity ratio [5] | Ratio IC50 [6] | IC50 [7] | Activity [8] | Survival [9] |
| --- | --- | --- | --- | --- | --- | --- | --- | --- | --- |
| O=C(NCCCNc1nc2ccc(Cl)cc2c2[nH]c3ccccc3c12)Nc1ccccc1 | 2570 nM | 27 nM | 95.1 | 50 nM | 51.4 | 1.9 | 14400 nM | – | – |
| NCCCCCCNc1nc2ccccc2c2[nH]c3ccccc3c12 | 1180 nM | 15 nM | 78.8 | 90.2 nM | 13.1 | 6 | 49600 nM | – | – |
| CC(C)(CN)CNc1nc2ccc(Cl)cc2c2[nH]c3ccccc3c12 | 1840 nM | 25.5 nM | 72.1 | 51 nM | 36.1 | 2 | 20700 nM | – | – |
| O=C(NCCCNc1nc2ccccc2c2[nH]c3ccccc3c12)c1cccs1 | 3500 nM | 72.4 nM | 48.3 | 84.9 nM | 41.2 | 1.2 | 24100 nM | – | – |
| Cn1cc2c3ccccc3nc-2c2ccccc21 [ISOCRYPTOLEPINE] | – | – | – | – | 1.5 | – | – | – | – |
| COc1ccc2nc(NCCCNC(=O)Nc3ccccc3)c3c4ccccc4[nH]c3c2c1 | 1520 nM | 17.1 nM | 88.8 | 19.6 nM | 77.4 | 1.1 | 14800 nM | – | – |
| O=C(NCCCNc1nc2ccc(F)cc2c2[nH]c3ccccc3c12)Nc1ccccc1 | 1500 nM | 25.7 nM | 58.5 | 49.2 nM | 30.6 | 1.9 | 22700 nM | – | – |
| CN(C)CCCNc1nc2ccccc2c2[nH]c3ccccc3c12 | 606 nM | 9.4 nM | 64.3 | 25.1 nM | 24.1 | 2.66 | 83600 nM | – | – |
| O=S(=O)(NCCCNc1nc2ccccc2c2[nH]c3ccccc3c12)c1ccccc1 | 811 nM | 72 nM | 11.3 | 92.9 nM | 8.7 | 1.3 | 24200 nM | – | – |
| O=C(NCCCNc1nc2ccccc2c2[nH]c3ccccc3c12)Nc1ccccc1 | 1150 nM | 2.4 nM | 480 | 53.7 nM | 21.5 | 22.4 | 23900 nM | – | – |
| O=C(NCCCNc1nc2ccc(Br)cc2c2[nH]c3ccccc3c12)Nc1ccccc1 | 1280 nM | 22.5 nM | 56.9 | 36.9 nM | 34.7 | 1.6 | 13900 nM | – | – |
| NCCCNc1nc2ccc(Cl)cc2c2[nH]c3ccccc3c12 | 1120 nM | 6.2 nM | 181 | 67.7 nM | 16.6 | 10.9 | 12400 nM | – | – |
| NCCCCCNc1nc2ccccc2c2[nH]c3ccccc3c12 | 816 nM | 12.6 nM | 64.8 | 25.1 nM | 32.5 | 2 | 81000 nM | – | – |
| Cc1ccc2nc(NCCCNC(=O)Nc3ccccc3)c3c4ccccc4[nH]c3c2c1 | 966 nM | 23.6 nM | 40.9 | 42.5 nM | 22.7 | 1.8 | 17200 nM | – | – |
| S=C(NCCCNc1nc2ccccc2c2[nH]c3ccccc3c12)Nc1ccccc1 | 249 nM | 23.5 nM | 10.6 | 49.3 nM | 5.1 | 2.1 | 18500 nM | – | – |
| O=C(NCCCCCCNc1nc2ccccc2c2[nH]c3ccccc3c12)Nc1ccccc1 | 862 nM | 22.1 nM | 39 | 24.4 nM | 35.3 | 1.1 | 16200 nM | – | – |
| C[C@@H]1CC[C@H]2[C@@H](C)C(=O)O[C@@H]3O[C@@]4(C)CC[C@@H]1[C@]32OO4 [ARTEMISININ] | – | 4.3 nM | – | 2.8 nM | – | 0.7 | – | – | – |
| O=C(NCCCNc1nc2ccc([N+](=O)[O-])cc2c2[nH]c3ccccc3c12)Nc1ccccc1 | 4640 nM | 24.2 nM | 192 | – | – | – | 15200 nM | – | – |
| NCCCNc1nc2ccccc2c2[nH]c3ccccc3c12 | 627 nM | 13.7 nM | 45.8 | 82.7 nM | 7.6 | 6 | 116000 nM | – | – |
| CC(CN)CNc1nc2ccc(Cl)cc2c2[nH]c3ccccc3c12 (stereo unspecified) | 1920 nM | 29.5 nM | 65 | 59 nM | 32.5 | 2 | 12700 nM | – | – |
| CN(C)CCCNc1nc2ccc(Br)cc2c2c1c1ccccc1n2C | 457 nM | 48.6 nM | 9.4 | – | – | – | 39900 nM | – | – |
| Cn1c2ccccc2c2c(NCC(C)(C)CN)nc3ccc(Cl)cc3c21 | 425 nM | 95.4 nM | 4.5 | – | – | – | 38400 nM | – | – |
| c1ccc(CNc2nc3ccccc3c3[nH]c4ccccc4c23)cc1 | 2930 nM | 18.6 nM | 158 | – | – | – | 30600 nM | – | – |
| CC(CNC(=O)Nc1ccccc1)CNc1nc2ccc(Cl)cc2c2[nH]c3ccccc3c12 (stereo unspecified) | 4110 nM | 10.9 nM | 377 | 17.5 nM | 235 | 1.6 | 14600 nM | – | – |
| Cn1c2ccccc2c2c(NCCCN)nc3ccccc3c21 | 279 nM | 72.3 nM | 3.9 | 85.4 nM | 3.3 | 1.2 | 24200 nM | – | – |
| c1ccc2c(c1)nc(N1CCCNCC1)c1c3ccccc3[nH]c21 | 4110 nM | 63.2 nM | 65 | – | – | – | 171000 nM | – | – |
| CC(C)(CNC(=O)Nc1ccccc1)CNc1nc2ccc(Cl)cc2c2[nH]c3ccccc3c12 | 4000 nM | 10.6 nM | 378 | 16.9 nM | 236 | 1.6 | 11700 nM | 38% | 4 days |
